Laboratory results taken from ChEMBL document CHEMBL2429786, “New serotonin 5-HT1A receptor agonists endowed with antinociceptive activity in vivo” (J Med Chem, 2013).
Calls of active or inactive are those of the source. No cut-off for these calls is given here.

What was measured:
[1] = target: T1, Muscarinic acetylcholine receptor M4 (Homo sapiens) (UniProt P08173); assay: Displacement of [3H]-4-DAMP from muscarinic M4 receptor (unknown origin) at 1 uM after 60 mins
T1 sequence (whole entry): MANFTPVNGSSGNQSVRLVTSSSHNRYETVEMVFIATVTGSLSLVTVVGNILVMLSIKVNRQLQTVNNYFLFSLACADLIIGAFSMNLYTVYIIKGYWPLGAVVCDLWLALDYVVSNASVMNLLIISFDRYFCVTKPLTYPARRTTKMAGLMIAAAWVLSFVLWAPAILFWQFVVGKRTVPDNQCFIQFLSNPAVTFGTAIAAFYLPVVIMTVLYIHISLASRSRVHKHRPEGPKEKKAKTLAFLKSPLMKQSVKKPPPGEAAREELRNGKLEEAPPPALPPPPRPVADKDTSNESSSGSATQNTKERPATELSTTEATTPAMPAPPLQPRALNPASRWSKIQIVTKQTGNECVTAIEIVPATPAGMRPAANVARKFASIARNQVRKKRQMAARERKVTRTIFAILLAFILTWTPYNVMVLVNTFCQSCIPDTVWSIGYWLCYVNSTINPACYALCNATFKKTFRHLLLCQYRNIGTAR

[2] = target: T2, Muscarinic acetylcholine receptor M2 (Homo sapiens) (UniProt P08172); assay: Displacement of [3H]AF-DX 384 from muscarinic M2 receptor (unknown origin) at 1 uM after 60 mins
T2 sequence (whole entry): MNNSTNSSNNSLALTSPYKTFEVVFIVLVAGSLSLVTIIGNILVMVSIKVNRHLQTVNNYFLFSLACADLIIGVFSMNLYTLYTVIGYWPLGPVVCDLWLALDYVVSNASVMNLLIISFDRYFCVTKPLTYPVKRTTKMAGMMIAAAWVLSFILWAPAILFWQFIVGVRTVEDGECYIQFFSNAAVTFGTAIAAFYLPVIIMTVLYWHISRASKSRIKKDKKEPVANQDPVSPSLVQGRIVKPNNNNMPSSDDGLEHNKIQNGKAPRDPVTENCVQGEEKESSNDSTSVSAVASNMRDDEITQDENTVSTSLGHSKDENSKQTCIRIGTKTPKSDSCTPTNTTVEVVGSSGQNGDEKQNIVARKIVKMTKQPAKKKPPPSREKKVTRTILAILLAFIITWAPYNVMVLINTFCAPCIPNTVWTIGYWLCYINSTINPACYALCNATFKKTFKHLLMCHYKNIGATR

[3] = target: Cannabinoid receptor 1 (Homo sapiens) (UniProt P21554); assay: Displacement of [3H]CP 55940 from CB1 receptor (unknown origin) at 1 uM after 120 mins
Sequence of Cannabinoid receptor 1 (Homo sapiens) (P21554 whole entry): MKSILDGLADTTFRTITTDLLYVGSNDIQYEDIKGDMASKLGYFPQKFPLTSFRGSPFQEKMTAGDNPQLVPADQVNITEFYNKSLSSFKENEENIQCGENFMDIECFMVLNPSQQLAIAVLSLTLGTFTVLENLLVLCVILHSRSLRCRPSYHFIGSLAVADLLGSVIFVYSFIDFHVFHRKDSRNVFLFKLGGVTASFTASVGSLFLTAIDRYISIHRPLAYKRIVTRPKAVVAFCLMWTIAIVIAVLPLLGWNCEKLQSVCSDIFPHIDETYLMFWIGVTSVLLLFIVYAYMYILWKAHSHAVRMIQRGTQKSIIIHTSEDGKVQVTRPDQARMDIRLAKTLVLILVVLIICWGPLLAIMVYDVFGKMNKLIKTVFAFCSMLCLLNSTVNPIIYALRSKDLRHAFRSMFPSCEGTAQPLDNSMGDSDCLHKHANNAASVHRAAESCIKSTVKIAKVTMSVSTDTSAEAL

[4] = test system: Mus musculus; assay: Toxicity in CD-1 mouse at 3 mg/kg, ip and 30 mg/kg, po; format: organism-based; settings: in vivo
[5] = test system: Mus musculus; assay: Antinociceptive activity in CD-1 mouse assessed as reduction of formalin-induced paw licking activity at 3 mg/kg, ip administered 15 mins prior to formalin-challenge measured after 5 mins in presence of 5-HT1A receptor antagonist WAY-100635; format: functional, organism-based; parameters: dose 3 mg/kg
[6] = test system: Mus musculus; assay: Antinociceptive activity in CD-1 mouse assessed as reduction of formalin-induced paw licking activity at 3 mg/kg, ip administered 15 mins prior to formalin-challenge measured after 15 to 30 mins; format: functional, organism-based; parameters: dose 3 mg/kg
[7] = target: CYP2D6 (Homo sapiens, UniProt P10635); assay: Inhibition of human recombinant microsomal CYP2D6 using {3-[2-(N,N-diethyl-N-methylamino)ethyl]-7-methoxy-4-methylcoumarin} as substrate assessed as remaining activity at 10 uM after 30 mins by spectrofluorimetric analysis relative to control; format: ADME; settings: read-out: Activity
Sequence of CYP2D6 (P10635 whole entry): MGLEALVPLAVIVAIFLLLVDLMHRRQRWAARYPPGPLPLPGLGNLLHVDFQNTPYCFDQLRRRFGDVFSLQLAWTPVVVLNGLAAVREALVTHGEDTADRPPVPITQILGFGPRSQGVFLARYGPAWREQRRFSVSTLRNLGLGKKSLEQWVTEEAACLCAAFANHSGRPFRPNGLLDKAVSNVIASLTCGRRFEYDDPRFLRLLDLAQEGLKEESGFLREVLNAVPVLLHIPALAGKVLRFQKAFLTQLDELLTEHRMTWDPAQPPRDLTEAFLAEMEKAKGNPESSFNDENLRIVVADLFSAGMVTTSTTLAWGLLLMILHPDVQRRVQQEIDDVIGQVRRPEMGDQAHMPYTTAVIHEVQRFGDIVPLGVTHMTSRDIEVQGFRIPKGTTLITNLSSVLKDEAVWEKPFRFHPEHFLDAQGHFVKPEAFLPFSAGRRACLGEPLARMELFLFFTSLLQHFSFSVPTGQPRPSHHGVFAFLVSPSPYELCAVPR

[8] = Intrinsic clearance in human liver microsomes at 1 to 5 uM by HPLC-MS analysis; format: ADME, Microsome; settings: read-out: CLH
Outline: (§1)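 Incubation mixtures pre-equilibrated at 37 °C with NADPH and MgCl2, then rat or human liver microsomes added to start the reaction. Aliquots were withdrawn and quenched at several time points, and percent parent remaining was measured by HPLC-MS and plotted against time. t1/2 was taken from the slope of peak area over time and used to calculate CLint.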

[9] = Intrinsic clearance in Sprague-Dawley rat liver microsomes at 1 to 5 uM by HPLC-MS analysis; format: ADME, Microsome; settings: read-out: CLH; outline: as §1
[10] = target: T3, 5-hydroxytryptamine receptor 1A (Homo sapiens, UniProt P08908); assay: Agonist activity at human 5-HT1A receptor expressed in human HeLa cells assessed as inhibition of forskolin-stimulated cAMP formation after 10 mins by RIA; format: functional, cell-based
T3 sequence (P08908 whole entry): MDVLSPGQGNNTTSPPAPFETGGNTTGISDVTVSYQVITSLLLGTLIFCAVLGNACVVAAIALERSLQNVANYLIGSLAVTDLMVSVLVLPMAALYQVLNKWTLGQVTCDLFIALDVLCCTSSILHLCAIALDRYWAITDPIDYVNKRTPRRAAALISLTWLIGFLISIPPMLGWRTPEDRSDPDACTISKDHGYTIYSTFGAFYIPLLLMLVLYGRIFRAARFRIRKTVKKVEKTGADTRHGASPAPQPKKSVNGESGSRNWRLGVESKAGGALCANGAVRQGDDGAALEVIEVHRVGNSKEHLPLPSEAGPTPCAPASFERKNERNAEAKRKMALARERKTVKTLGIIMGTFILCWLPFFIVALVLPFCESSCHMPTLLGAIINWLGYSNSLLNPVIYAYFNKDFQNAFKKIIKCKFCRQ

[11] = target: 5-hydroxytryptamine receptor 7 (Rattus norvegicus, UniProt P32305); assay: Displacement of [3H]-5-CT from 5-HT7 receptor in Sprague-Dawley rat hypothalamus after 120 mins
Sequence of 5-hydroxytryptamine receptor 7 (P32305 whole entry): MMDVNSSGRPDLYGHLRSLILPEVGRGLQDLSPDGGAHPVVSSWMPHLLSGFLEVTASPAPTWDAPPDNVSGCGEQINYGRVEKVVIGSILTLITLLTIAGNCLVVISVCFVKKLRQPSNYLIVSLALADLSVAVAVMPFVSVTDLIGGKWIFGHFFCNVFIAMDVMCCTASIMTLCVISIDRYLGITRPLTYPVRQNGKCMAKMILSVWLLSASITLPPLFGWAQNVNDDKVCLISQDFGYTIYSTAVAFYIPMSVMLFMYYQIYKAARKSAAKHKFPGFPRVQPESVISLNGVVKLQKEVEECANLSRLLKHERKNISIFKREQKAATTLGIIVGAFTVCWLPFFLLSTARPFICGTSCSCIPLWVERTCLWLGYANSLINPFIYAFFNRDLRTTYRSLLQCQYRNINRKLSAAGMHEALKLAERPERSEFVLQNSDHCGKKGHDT

[12] = target: 5-hydroxytryptamine receptor 4 (Rattus norvegicus, UniProt Q62758); assay: Displacement of [3H]GR113808 from 5-HT4 receptor in Sprague-Dawley rat striatum after 30 mins
Sequence of 5-hydroxytryptamine receptor 4 (Q62758 whole entry): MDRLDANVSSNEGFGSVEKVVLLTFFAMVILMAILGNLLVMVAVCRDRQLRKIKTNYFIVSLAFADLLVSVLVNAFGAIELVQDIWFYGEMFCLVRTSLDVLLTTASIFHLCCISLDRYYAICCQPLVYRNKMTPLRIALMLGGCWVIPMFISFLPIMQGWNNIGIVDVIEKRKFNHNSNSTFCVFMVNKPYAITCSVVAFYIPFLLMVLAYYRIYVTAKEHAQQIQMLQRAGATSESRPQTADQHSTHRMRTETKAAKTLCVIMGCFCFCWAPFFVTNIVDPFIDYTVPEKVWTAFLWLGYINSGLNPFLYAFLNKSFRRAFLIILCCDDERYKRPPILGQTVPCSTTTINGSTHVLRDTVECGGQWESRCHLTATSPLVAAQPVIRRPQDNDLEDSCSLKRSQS

[13] = target: T4, 5-hydroxytryptamine receptor 3A (Rattus norvegicus, UniProt P35563); assay: Displacement of [3H]LY 278584 from 5-HT3 receptor in Sprague-Dawley rat cerebral cortex after 30 mins; format: tissue-based
T4 sequence (P35563 whole entry): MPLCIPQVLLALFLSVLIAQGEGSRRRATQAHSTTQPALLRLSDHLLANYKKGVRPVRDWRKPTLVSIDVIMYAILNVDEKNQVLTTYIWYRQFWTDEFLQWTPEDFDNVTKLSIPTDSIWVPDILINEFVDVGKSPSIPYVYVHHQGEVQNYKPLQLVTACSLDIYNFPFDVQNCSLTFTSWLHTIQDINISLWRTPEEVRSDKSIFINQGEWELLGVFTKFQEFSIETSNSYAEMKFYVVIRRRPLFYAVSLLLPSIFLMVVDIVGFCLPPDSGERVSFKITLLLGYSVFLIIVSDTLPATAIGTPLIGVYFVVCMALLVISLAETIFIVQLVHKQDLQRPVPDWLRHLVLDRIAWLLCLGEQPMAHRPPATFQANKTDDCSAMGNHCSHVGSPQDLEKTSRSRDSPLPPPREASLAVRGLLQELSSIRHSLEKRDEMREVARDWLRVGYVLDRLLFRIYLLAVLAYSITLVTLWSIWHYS

[14] = target: 5-hydroxytryptamine receptor 2A (Rattus norvegicus, UniProt P14842); assay: Displacement of [3H]ketanserin from 5-HT2A receptor in Sprague-Dawley rat frontal cortex after 15 mins; format: tissue-based
Sequence of 5-hydroxytryptamine receptor 2A (P14842 whole entry): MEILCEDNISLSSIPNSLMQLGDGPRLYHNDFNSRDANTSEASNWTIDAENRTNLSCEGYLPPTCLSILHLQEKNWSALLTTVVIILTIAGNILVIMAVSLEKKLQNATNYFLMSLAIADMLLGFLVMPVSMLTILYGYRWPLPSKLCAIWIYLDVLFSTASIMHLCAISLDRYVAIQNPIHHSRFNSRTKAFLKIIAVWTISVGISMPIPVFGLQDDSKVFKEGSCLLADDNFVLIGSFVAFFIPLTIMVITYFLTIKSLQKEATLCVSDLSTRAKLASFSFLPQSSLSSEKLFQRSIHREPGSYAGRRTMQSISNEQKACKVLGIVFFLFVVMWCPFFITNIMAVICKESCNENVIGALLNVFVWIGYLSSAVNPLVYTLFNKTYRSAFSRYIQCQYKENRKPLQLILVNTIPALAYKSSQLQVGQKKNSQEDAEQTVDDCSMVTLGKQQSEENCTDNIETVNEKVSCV

CCOc1ccccc1OCCNCCCCN1C(=O)C2CCCN2C1=O.Cl (centres undefined)
inhibition [1]: inactive
inhibition [2]: inactive
inhibition [3]: inactive
Activity [4]: Non-toxic
Activity [5]: inactive
Activity [6]: Active
activity at 0.5 h, 10 µM [7]: 18%
CLint scaled at up to 5 µM [8]: 3.5 mL/min/kg
CLint scaled at up to 5 µM [9]: 107 mL/min/kg
EC50 [10]: 19 nM
Ki [11]: 16.9 nM
Ki [12]: > 1000 nM
Ki [13]: > 1000 nM
Ki [14]: > 1000 nM
